According to ChEMBL document CHEMBL4004850, “Rational design of reversible inhibitors for trehalose 6-phosphate phosphatases” (Eur J Med Chem, 2017):

Assays:
[1] = tested on: Mycobacterium tuberculosis; test: Inhibition of Mycobacterium tuberculosis T6PP using T6P as substrate assessed as fraction of enzyme unbound with compound by measuring ratio of initial velocities of T6P substrate hydrolysis in presence and absence of compound at 1 mM after 5 mins by BioMol green dye based HTS assay
Procedure, shortened: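 Mt-T6PP (5–25 nM, freshly purified) in 25 mM Hepes pH 7.5, 50 mM NaCl, 5 mM MgCl₂, 5% glycerol at 25 °C. T6P at Km. Initial velocity was measured with and without 1 mM inhibitor; released phosphate read as absorbance at 625 nm after 30 min incubation. VI/V is the unbound-enzyme fraction.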

[2] = Inhibition of Mycobacterium tuberculosis T6PP using T6P as substrate by Lineweaver-Burk plot analysis
Procedure, shortened: (§1)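 Continuous phosphate-release assay (EnzChek, MESG/purine nucleoside phosphorylase) at 25 °C. Initial velocities of T6P hydrolysis by T6PP were taken at varied T6P with inhibitor at 0, Ki and 2×Ki. Km and Vmax come from double-reciprocal plots.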

[3] = tested on: Mycobacterium tuberculosis; test: Inhibition of Mycobacterium tuberculosis T6PP assessed as Km for substrate using T6P as substrate at 1 mM by Lineweaver-Burk plot analysis; procedure, shortened: as §1
[4] = tested on: Mycobacterium tuberculosis; test: Inhibition of Mycobacterium tuberculosis T6PP assessed as Vmax for substrate using T6P as substrate by Lineweaver-Burk plot analysis; procedure, shortened: as §1

| Compound | Ratio [1] | also measured |
| --- | --- | --- |
| OC[C@H]1O[C@@H](NC(=S)Nc2ccccc2)[C@H](O)[C@@H](O)[C@@H]1O | 1.04 |  |
| CCCCCCCCO[C@@H]1O[C@H](COS(=O)(=O)O)[C@@H](O)[C@H](O)[C@H]1O | 0.83 |  |
| O=S(=O)(O)OC[C@H]1O[C@H](O)[C@H](O)[C@@H](O)[C@@H]1O | 0.97 |  |
| OC[C@H]1O[C@@H](Oc2ccccc2)[C@H](O)[C@@H](O)[C@@H]1O | 0.81 |  |
| O=Cc1ccccc1O[C@@H]1O[C@H](COS(=O)(=O)O)[C@@H](O)[C@H](O)[C@H]1O | 1.17 |  |
| CO[C@H]1O[C@H](COS(=O)(=O)O)[C@@H](O)[C@H](O)[C@H]1O | 0.91 |  |
| CC(=O)Nc1ccc(O[C@@H]2O[C@H](COS(=O)(=O)O)[C@@H](O)[C@H](O)[C@H]2O)cc1 | 0.94 |  |
| CO[C@H]1O[C@H](COS(=O)(=O)O)[C@@H](OCc2ccccc2)[C@H](O)[C@H]1O | 1.11 |  |
| O=S(=O)(O)OCc1cccc(O[C@@H]2O[C@H](CO)[C@@H](O)[C@H](O)[C@H]2O)c1 | 0.96 |  |
| O=S(=O)(O)OC[C@H]1O[C@@H](Oc2cccc(CO)c2)[C@H](O)[C@@H](O)[C@@H]1O | 0.69 |  |
| O=S(=O)(O)OC[C@H]1O[C@@H](Oc2cccc3ccccc23)[C@H](O)[C@@H](O)[C@@H]1O | 0.85 |  |
| CCCCCCc1ccc(O[C@H]2O[C@H](COS(=O)(=O)O)[C@@H](O)[C@H](O)[C@H]2O)cc1 |  | Ki [2]: > 400 µM |
| O=S(=O)(O)OC[C@H]1O[C@@H](Oc2ccccc2)[C@H](O)[C@@H](O)[C@@H]1O | 0.94 |  |
| CO[C@H]1O[C@H](COS(=O)(=O)O)[C@@H](O)[C@H](OCc2ccccc2)[C@H]1O | 1.16 |  |
| O=S(=O)(O)OC[C@H]1O[C@H](OCc2ccccc2)[C@H](O)[C@@H](O)[C@@H]1O | 0.83 |  |
| O=S(=O)(O)OC[C@H]1O[C@@H](Oc2ccc(CO)cc2)[C@H](O)[C@@H](O)[C@@H]1O | 0.85 |  |
| O=S(=O)(O)OC[C@H]1O[C@H](O[C@H]2O[C@H](CO)[C@@H](O)[C@H](O)[C@H]2O)[C@H](O)[C@@H](O)[C@@H]1O | 0.43 | Ki [2]: 130 µM |
| O=Cc1cccc(O[C@@H]2O[C@H](COS(=O)(=O)O)[C@@H](O)[C@H](O)[C@H]2O)c1 | 0.67 | Ki [2]: 1700 µM; Km [3]: 712 µM; Vmax [4]: 0.247 µM/s |
| O=S(=O)(O)OC[C@H]1O[C@@H](Oc2ccc(F)c(F)c2)[C@H](O)[C@@H](O)[C@@H]1O | 0.8 |  |

| Compound | Ratio [1] | also measured |
| --- | --- | --- |
| OC[C@H]1O[C@H](O[C@H]2O[C@H](CO)[C@@H](O)[C@H](O)[C@H]2O)[C@H](O)[C@@H](O)[C@@H]1O [TREHALOSE] | 0.83 |  |
| CCCCCCCCc1ccc(O[C@H]2O[C@H](COS(=O)(=O)O)[C@@H](O)[C@H](O)[C@H]2O)cc1 |  | Ki [2]: 100 µM |
| CCCCCCCCc1ccc(O[C@@H]2O[C@H](COS(=O)(=O)O)[C@@H](O)[C@H](O)[C@H]2O)cc1 | 0.42 | Ki [2]: > 300 µM |
| OC[C@H]1O[C@@H](n2cc(-c3ccccc3)nn2)[C@H](O)[C@@H](O)[C@@H]1O | 0.95 |  |
| O=[N+]([O-])c1ccc(O[C@@H]2O[C@H](COS(=O)(=O)O)[C@@H](O)[C@H](O)[C@H]2O)cc1 | 1.27 |  |
| OC[C@H]1O[C@@H](Nc2ccccc2)[C@H](O)[C@@H](O)[C@@H]1O | 0.88 |  |
| CCCCCCc1ccc(O[C@@H]2O[C@H](COS(=O)(=O)O)[C@@H](O)[C@H](O)[C@H]2O)cc1 |  | Ki [2]: > 400 µM |
| O=S(=O)(O)OC[C@H]1O[C@H](Oc2ccccc2)[C@H](O)[C@@H](O)[C@@H]1O | 1.17 |  |
| Nc1ccc(O[C@@H]2O[C@H](COS(=O)(=O)O)[C@@H](O)[C@H](O)[C@H]2O)cc1 | 1 |  |
| CO[C@H]1O[C@H](COS(=O)(=O)O)[C@@H](O)[C@H](O)[C@H]1OCc1ccccc1 | 1.01 |  |
| O=Cc1ccc(O[C@@H]2O[C@H](COS(=O)(=O)O)[C@@H](O)[C@H](O)[C@H]2O)cc1 | 0.87 |  |
| NS(=O)(=O)OCc1cccc(N[C@@H]2O[C@H](CO)[C@@H](O)[C@H](O)[C@H]2O)c1 | 1.17 |  |
| O=S(=O)(O)OC[C@H]1O[C@@H](n2cc(-c3ccccc3)nn2)[C@H](O)[C@@H](O)[C@@H]1O | 0.98 |  |
| O=S(=O)(O)OC[C@H]1O[C@@H](Oc2ccccc2CO)[C@H](O)[C@@H](O)[C@@H]1O | 0.89 |  |
| O=P(O)(O)OC[C@H]1O[C@@H](Oc2ccccc2)[C@H](O)[C@@H](O)[C@@H]1O | 0.94 |  |
| O=S(=O)(O)OC[C@H]1O[C@@H](Oc2ccc(-c3ccccc3)cc2)[C@H](O)[C@@H](O)[C@@H]1O | 0.58 | Ki [2]: 1600 µM; Km [3]: 838 µM; Vmax [4]: 0.0271 µM/s |
| OC[C@H]1O[C@H](Oc2ccccc2)[C@H](O)[C@@H](O)[C@@H]1O | 0.88 |  |
| COc1cc(C=O)cc(OC)c1O[C@@H]1O[C@H](COS(=O)(=O)O)[C@@H](O)[C@H](O)[C@H]1O | 1.09 |  |
